Experimental data published in PubChem BioAssay AID449755 (Broad Institute, 2010).
Inconclusive results are not listed. Active and inactive are the calls of the source.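 The calls were made as follows: active = compounds raising caspase signal whose fitted AC50 is at most ten times the top tested dose; inconclusive = flat fit with 30 to 70% activity, or failed fit; inactive = the rest.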

Test system: HMC 1-8 low-A1 cells, caspase-3/7 luminescence, 3 h
Assay: caspase induction, A1-low human cancer line – cell-based, HMC 1-8 low A1, caspase luminescence, counter-screen for A1 inhibitor project, dose response (AID 449755)
Outline: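 Test system: low-A1 HMC 1-8 human cancer cell line; Input: 2500 cells/well; Buffer or medium: RPMI-1640 growth medium with 10% FBS; Compound: pin-transferred compound; Times: 3 h compound exposure, 37 °C/5% CO2, 1 h room-temperature detection; Measured by: caspase-3/7 DEVD luminescence; Evaluation: caspase-3/7 activation, marking off-target non-A1 activity.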

Structure (SMILES) | AC50
Cc1cccc(NC(=O)/C(C#N)=C/c2cn(CC(=O)NCc3ccco3)c3ccccc23)c1 | > 35 µM (inactive)
O=C1C2C3C=CC(CO)(O3)C2C(=O)N1c1ccc(-c2ccccc2)cc1 (stereo not drawn) | > 35 µM (inactive)
Cc1nn(-c2ccccc2)c(Cl)c1CN(C(=O)CCl)c1ccc(Cl)cc1 | > 35 µM (inactive)
CC1=NNC(=O)/C1=C\c1cn(-c2ccccc2)nc1-c1ccccc1 | > 35 µM (inactive)
CCN(C(=O)CCN1C(=O)c2ccccc2S1(=O)=O)c1ccccc1 | > 35 µM (inactive)
COc1ccc(-c2c(C#N)c(N)nc(Sc3ccc(Cl)cc3)c2C#N)cc1 | > 35 µM (inactive)
CCCc1ccc(OCc2ccc(C(=O)N/N=C/c3cccc([N+](=O)[O-])c3)o2)c(OC)c1 | 7.31 µM
COc1cc(NC(=O)c2ccc(Cl)cc2Cl)ccc1-c1cc2ccccc2oc1=O | > 35 µM (inactive)
O=C(N=Nc1c(O)[nH]c2ccc([N+](=O)[O-])cc12)c1cc(-c2ccccc2Cl)nc2ccccc12 | > 35 µM (inactive)
COc1cc2ncnc(NCc3ccc(F)cc3)c2cc1OC | > 35 µM (inactive)
COc1ccc(N(C(=O)CCl)C(C(=O)NCCc2ccccc2)c2cccs2)cc1Cl (stereo not drawn) | > 35 µM (inactive)
COc1cc(NC(=O)c2ccccc2F)ccc1NC(=O)c1cc2ccccc2o1 | > 35 µM (inactive)
Cc1cc(NC(=O)CSc2nc3cc(Cl)ccc3c(=O)n2Cc2ccco2)no1 | > 35 µM (inactive)
Cc1cccc(C)c1NC(=O)C(Cl)C(=O)c1ccccc1 (stereo not drawn) | > 35 µM (inactive)
CCc1ccccc1NC(=O)C(CC)Sc1nc2cc3c(cc2c(=O)n1Cc1ccco1)OCO3 (stereo not drawn) | > 35 µM (inactive)
COc1ccc(-c2ccc3c(c2)S(=O)(=O)c2cccc(C(=O)NCCOc4ccccc4)c2C3=O)cc1OC | > 35 µM (inactive)
COc1ccc(Cn2c(SCc3ccc(C)cc3)nc3cc(OC)c(OC)cc3c2=N)cc1Cl | 27.1 µM

Structure (SMILES) | AC50
COc1ccc(S(=O)(=O)N2CC(O)CC2C(=O)OCC(=O)Nc2ccc(Cl)cn2)cc1 (stereo not drawn) | > 35 µM (inactive)
CCOc1ccc(NCc2cccn2-c2nnc(N3CCC(C(=O)NCCCN4CC(C)CC(C)C4)CC3)s2)cc1 (stereo not drawn) | > 35 µM (inactive)
Cc1cc(C(=O)CCl)c(C)n1CCc1ccc(Cl)cc1 | > 35 µM (inactive)
CC(C)CCN(C(=O)Cc1ccc(Cl)c(Cl)c1)c1c(N)n(Cc2ccccc2)c(=O)[nH]c1=O | 24.3 µM
COc1cc(NC(=O)c2ccccc2)c(OC)cc1NC(=O)Cc1ccc(Br)cc1 | > 35 µM (inactive)
Cc1ccc(NC(=S)NC(NC(=O)Cc2cccc3ccccc23)C(Cl)(Cl)Cl)cc1 (stereo not drawn) | 27 µM
CSC[C@@H]1NC(=S)N(c2ccc(C)cc2)C1=O | > 35 µM (inactive)
O=C(c1ccc(COc2ccc3ccccc3c2)o1)N1N=C(C(F)F)CC1(O)C(F)F (stereo not drawn) | > 35 µM (inactive)
CCOC(=O)C1=C(c2ccccc2)O/C(=C(/C#N)C(F)(F)F)S1 | > 35 µM (inactive)
CC(C)(C)c1ccc2c(c1)OC(C(=O)N/N=C\c1ccc[nH]1)CO2 (stereo not drawn) | > 35 µM (inactive)
COc1cc(/C=C(/C#N)C(=O)Nc2ccc(Cl)cc2)ccc1Oc1nc(Cl)ncc1F | > 35 µM (inactive)
CCc1nn(-c2cc(Oc3cccc4ccccc34)nc(-c3ccccc3)n2)c(N)c1C#N | > 35 µM (inactive)
CCOCCCNC(=O)c1ccc2c(c1)N=C(CC)c1cc(Br)ccc1S2 | > 35 µM (inactive)
CC(C)N=c1scc(-c2ccco2)n1/N=C/c1ccc(O)c(O)c1 | > 35 µM (inactive)
CCC(Sc1nc2cc3c(cc2c(=O)n1Cc1ccco1)OCO3)C(=O)Nc1cccc(OC)c1 (stereo not drawn) | > 35 µM (inactive)
CCc1ccc(NC(=O)c2nc(S(=O)(=O)Cc3ccccc3)ncc2Cl)cc1 | > 35 µM (inactive)
